Screening results as filed in PubChem.
Apaf1 inhib = inhibitors of human Apaf-1 apoptosome, primary screen, biochemical, DEVD-Rh110 fluorescence, uHTS | reconstituted apoptosome caspase-3 activity | inhibition, % at 20 µM | 0.71% of 330,000 active | AID 489030, 2010; active = inhibition of at least 40% at 20 µM
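detection = Rh110 fluorescence intensity | test system = biochemical Apaf-1 apoptosome reconstitution | also added = cytochrome c and DEVD-Rh110 substrate | schedule = 30 min plus 50 min, RT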
Mdm2-MdmX inh = inhibitors of human Mdm2-MdmX association, primary screen, cell-based, luminescence, split luciferase, SaOS-2, uHTS. Protein Mdm4 (Homo sapiens) + E3 ubiquitin-protein ligase Mdm2 (Homo sapiens), …. SaOS-2 split-luciferase Mdm2/MdmX complementation. inhibition, % at 8 µM. 3% of 330,000 active. AID 485346, 2010;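 active = inhibition of at least 50% at 8 µM in the primary screen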
XBP1 UPR activ = activators of adaptive XBP1 UPR arm, primary screen, cell-based, CHO-XBP1 luciferase reporter, luminescence, uHTS; IRE1-XBP1 UPR activation; percent of tunicamycin response, DMSO as zero; activation, % at 20 µM; 0.33% of 330,000 active; AID 463104, 2010;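 active = versus positive control, 20 µM dose yields 30% or more activation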
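Material: CHO cell line with stable XBP1 luciferase reporter; schedule: 16-18 h cell attachment at 37 °C, then 6 h compound exposure; signal: glow luminescence from Steady-Glo reagent; medium: serum-containing F12 medium, 10% FBS; benchmarks: tunicamycin 10 µg/mL and vehicle-only wells; read-out: percent activation relative to tunicamycin reference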
UBC13 polyUb = UBC13 polyubiquitin chain formation inhibitors, primary screen, biochemical, TR-FRET, uHTS | inhibition, % at 20 µM | 0.47% of 330,000 active; in the data active = inhibition above about 45%, passing the limit was not always enough
UPR CHOP act = activators of apoptotic CHOP UPR arm, primary screen, cell-based, CHO-CHOP luciferase reporter, luminescence, uHTS; UPR activation; percent of tunicamycin response over DMSO baseline; activation, % at 10 µM; 0.34% of 330,000 active; AID 449763, 2010;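 active = at 10 µM dose, activation of 40% or more, normalized to positive control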
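Assay system: CHO-CHOP cells, stable luciferase reporter of PERK-eIF2a-CHOP signalling / Buffer or medium: F12 plus 10% serum / Compound dosing: one dose, 10 µM in 0.5% DMSO / Times: 6 h compound treatment, 37 °C / Technique: luciferase luminescence / Read-out: % reporter activation, DMSO baseline versus tunicamycin full activation / Benchmarks: tunicamycin and DMSO controls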
Mdm2 MdmX conf = Mdm2-MdmX complex disruptors, retested hits, confirmation, luminescence, single concentration | shares compounds with Mdm2-MdmX inh | Mdm2-MdmX binding, luminescent assay | inhibition, % at 8 µM | 55% of 10,000 active; in the data active = inhibition above about 40%
FLuc counter = full-length luciferase signal inhibition, confirmation, counter-screen for Mdm2/MdmX interaction inhibitor project, cell-based, single concentration, SaOS-2; shares compounds with Mdm2-MdmX inh; SaOS-2 full-length luciferase counterscreen, luminescence; inhibition, % at 8 µM; 77% of 6,200 active; AID 504607, 2011;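 active = mean inhibition at 8 µM reaching about 37%, which flags the compound as non-specific, limit read from the data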;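 note: p53-null SaOS-2 cells with luciferase driven by a doxycycline-inducible promoter; compound on cells about two nights before reading with doxycycline added after day one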
A number is an active result; i = inactive; nt = not tested or not shown. Compounds with a hit are over-represented: about 4.1% of the library has one in this group of screens.

SMILES | Apaf1 inhib | Mdm2-MdmX inh | XBP1 UPR activ | UBC13 polyUb | UPR CHOP act | Mdm2 MdmX conf | FLuc counter
Cc1ccc(/C=C2\SC(=S)N(CCC(=O)NNC(=O)c3ccccc3O)C2=O)cc1 | i | 53 | i | i | i | i | nt
CC(Oc1cccc(Cl)c1)C(=O)Nc1nc(-c2ccccn2)cs1 (configuration not stated) | i | 68 | i | i | i | 77 | 44
CCOC(=O)c1c(-c2ccccc2)oc2ccc(OC(C)C(=O)O)cc12 (configuration not stated) | i | i | i | i | i | nt | nt
O=C(NC(=S)Nc1nc(-c2cccc([N+](=O)[O-])c2)cs1)c1cc(Cl)ccc1Cl | i | 52 | i | i | i | i | nt
O=C(N/N=C/c1c(-c2ccccc2)[nH]c2ccccc12)c1cccnc1 | i | 52.2 | i | i | i | 53.0 | 68.5
O=C(CCNC(=O)c1ccc(Br)cc1)NC1CCCc2ccccc21 (configuration not stated) | i | 88.5 | i | i | i | 89.3 | 45.8
COc1ccc(-c2sc3cc(OC)c(OC)cc3c2-c2ccc(O)cc2)cc1 | i | 53 | i | i | i | i | nt
COc1ccc(C(CNC(=O)c2cccc(N(C)C)c2)N2CCCC2)cc1 (configuration not stated) | i | i | i | i | i | nt | nt
O=C(c1ccc(Cl)c(Cl)c1)N1CCC(=O)N(C(COCc2cccc(C(F)(F)F)c2)Cc2ccccc2)CC1 (configuration not stated) | i | 51 | i | i | i | i | nt
O=C(OCC(=O)N1CCN(C(=O)c2ccco2)CC1)c1cc(-c2ccc(Cl)c(Cl)c2Cl)nc2ccccc12 | i | 57 | i | i | i | i | nt
CCOc1ccc2ccccc2c1C(=O)N1CCN(c2ccccc2)CC1 | i | 58 | i | i | i | 54 | 51
COc1ccc(COC(=O)C2CCN(C(=O)c3ccc(Cl)cc3)CC2)cc1F | i | i | i | i | i | nt | nt
O=C(c1nnsc1S(=O)(=O)c1ccc(Cl)cc1)N1CCOCC1 | i | 94.9 | i | i | i | 68.2 | i
COc1ccc(C)cc1Nc1c2c(nc3ccccc13)CCC2 | i | 59.2 | i | i | i | 59.0 | 87.2
C/C(=N\NC(=O)C1CCCN(S(=O)(=O)c2ccccc2)C1)c1ccncc1 (configuration not stated) | i | i | i | i | i | nt | nt
O=Cc1c(-c2ccc(Cl)cc2)oc2ccc(O)cc12 | i | i | i | i | i | nt | nt
O=C(Oc1ccc(NC(=O)c2cc3c(cc2Br)OCO3)cc1)c1ccccc1 | i | i | i | i | i | nt | nt
COc1ccc(CCNC(=O)C2CCCN(c3ncccn3)C2)cc1 (configuration not stated) | i | i | i | i | i | nt | nt
COc1cc(NC(=O)c2ccccc2F)ccc1NC(=O)c1cc2ccccc2o1 | i | 68 | i | i | i | i | 63
CCOC(=O)c1nn(-c2ccc(C)cc2)c(=O)cc1OCC(=O)Nc1cc(C)ccc1OC | i | i | i | i | i | nt | nt
CC(C)C(=O)NC(Nc1cccc2cccnc12)C(Cl)(Cl)Cl (configuration not stated) | i | i | i | i | i | nt | nt
COc1ccc(-n2nc3c(N4CCC(C(=O)NC5CCCCC5)CC4)nnc(C)c3c2C)cc1 | i | 97.4 | i | i | i | i | 75.6
CCOC(=O)C1CCN(C(=O)C(C)c2ccc([N+](=O)[O-])cc2)CC1 (configuration not stated) | i | i | i | i | i | nt | nt
O=C(N/N=C/c1ccc(F)cc1)c1ccccc1 | i | i | i | i | i | nt | nt
Fc1ccc(-c2nc(-c3cccs3)[nH]c2-c2ccc(F)cc2)cc1 | i | 51.6 | i | i | i | i | 78.5
SMILES | Apaf1 inhib | Mdm2-MdmX inh | XBP1 UPR activ | UBC13 polyUb | UPR CHOP act | Mdm2 MdmX conf | FLuc counter
COc1cccc(Cl)c1NC(=O)N1CCN(c2cc(C)nc3ccccc23)CC1 | i | 55 | i | i | i | i | nt
CCN1CCN(c2nc(-c3ccccn3)nc3ccccc23)CC1 | i | i | i | i | i | nt | nt
Cc1ccc(C)c(S(=O)(=O)N2CCN(C(=O)c3n[nH]c(=O)c4ccccc34)CC2)c1 | i | i | i | i | i | nt | nt
c1ccc(-c2cccc(-c3ccccn3)n2)nc1 | i | 66 | i | i | i | 79 | i
COc1cccc(/C=C2\SC(=S)N(CCCC(=O)NC3=NCCS3)C2=O)c1 | i | 63 | i | i | i | i | nt
S=C1SCN(Cc2cccnc2)CN1Cc1cccnc1 | i | 79 | i | i | i | 77 | 56
O=C(NCCN1CCOCC1)C(=O)NCC1OCCCN1S(=O)(=O)c1cc(F)ccc1F (configuration not stated) | i | i | i | i | i | nt | nt
O=C1N=C(N2CCCC2)S/C1=C\C=C\c1ccccc1 | i | 59 | i | i | i | 64 | 152
COc1ccc(Oc2nc(SC)nc3ccsc23)cc1 | i | i | i | i | i | nt | nt
CCN(CC)c1ccc(/C=N/NC(=O)CNC(=O)C2COc3ccccc3O2)c(O)c1 (configuration not stated) | i | 77.1 | i | i | i | 76.3 | i
COCCN(Cc1cc2cc(C)ccc2n2nnnc12)C(=S)Nc1ccccc1C | i | 51 | i | i | i | i | nt
CC(=O)C1=C(O)C(=O)N(CCc2c[nH]c3ccccc23)C1c1ccc(C)cc1 (configuration not stated) | i | i | i | i | i | nt | nt
CCOC(=O)N1CCN(C(=O)c2ccc(Cn3c(=S)[nH]c4cc5c(cc4c3=O)OCO5)cc2)CC1 | i | i | i | i | i | nt | nt
Cc1cccc2cc(CNCC3CCCO3)c(Cl)nc12 (configuration not stated) | i | i | i | i | i | nt | nt
CCCc1nnc(SCc2ccc(OC)cc2)n1N | i | i | i | i | i | nt | nt
O=C(Nc1nc2ccccc2n1CCOc1ccc(Cl)cc1)c1ccco1 | i | 67.3 | i | i | i | 49.6 | 72.5
Cc1ccc2[nH]c(=O)c3cc(C(=O)N(C)c4ccc(C)c(C)c4)sc3c2c1 | i | 65 | i | i | i | 40 | 67
